Experimental data taken from ChEMBL document CHEMBL2401700, “Discovery of TD-8954, a clinical stage 5-HT(4) receptor agonist with gastrointestinal prokinetic properties” (Bioorg Med Chem Lett, 2013).
Calls of active or inactive are those of the source. The rule behind the calls is not given here.

Legend:
[1] = Half life in rat liver micrososmes; type: ADME, Microsome; conditions: liver microsomes
[2] = Cardiotoxicity in dog coronary artery assessed as coronary artery constriction; type: toxicity, tissue-based, Canis lupus familiaris
[3] = Permeability across human Caco2 cells; type: ADME, cell-based; conditions: Caco-2, read-out: Kp
[4] = test system: Rattus norvegicus; assay: Agonist activity at 5HT4 receptor in ID dosed rat assessed as dose required to cause esophageal relaxation of 0.1 mm; type: functional
In short: (§1)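 Anesthetized rats dosed intraduodenally over about 0.01–10 mg/kg. Esophageal relaxation was tracked by digital sonomicrometry as the change in inter-crystal distance (mm), n = 4–6. An ED50 was derived from the dose–response, and the dose giving a 0.1 mm relaxation response was calculated.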

[5] = biological target: T1, 5-hydroxytryptamine receptor 3A (Homo sapiens, UniProt P46098); assay: Binding affinity to human recombinant 5HT3 receptor
T1 sequence (P46098 whole entry): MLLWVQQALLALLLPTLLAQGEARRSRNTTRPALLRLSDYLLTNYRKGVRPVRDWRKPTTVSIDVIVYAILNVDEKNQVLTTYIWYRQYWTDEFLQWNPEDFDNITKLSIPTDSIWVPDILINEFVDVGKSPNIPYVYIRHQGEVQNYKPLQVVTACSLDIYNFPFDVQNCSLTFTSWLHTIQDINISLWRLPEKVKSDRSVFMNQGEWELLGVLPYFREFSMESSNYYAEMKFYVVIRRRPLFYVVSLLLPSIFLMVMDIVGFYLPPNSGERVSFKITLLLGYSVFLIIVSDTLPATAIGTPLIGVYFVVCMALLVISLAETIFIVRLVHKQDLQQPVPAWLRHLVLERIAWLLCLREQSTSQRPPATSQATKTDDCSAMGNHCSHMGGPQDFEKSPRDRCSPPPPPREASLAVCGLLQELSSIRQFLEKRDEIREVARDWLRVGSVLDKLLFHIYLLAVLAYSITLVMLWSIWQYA

[6] = biological target: 5-hydroxytryptamine receptor 4 (Homo sapiens, UniProt Q13639); assay: Agonist activity at human recombinant 5HT4 receptor assessed as cAMP accumulation relative to 5-HT; type: functional
In short: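 cAMP accumulation in cells expressing human recombinant 5-HT4 receptor, reported as pEC50 with intrinsic activity as % of the maximum response achieved by 5-HT.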

[7] = biological target: T2, 5-hydroxytryptamine receptor 3A (Homo sapiens) (UniProt P46098); assay: Inhibition of serotonin 5-HT3A receptor (unknown origin) at 1 uM
T2 sequence (whole entry): T1 sequence (P46098 whole entry)

[8] = biological target: 5-hydroxytryptamine receptor 2B (Homo sapiens, UniProt P41595); assay: Inhibition of serotonin 5-HT2B receptor (unknown origin) at 1 uM
[9] = biological target: 5-hydroxytryptamine receptor 6 (Homo sapiens) (UniProt P50406); assay: Inhibition of serotonin 5-HT6 receptor (unknown origin) at 1 uM
[10] = Oral bioavailability in beagle dog at 2 mg/kg; type: ADME, organism-based, Canis lupus familiaris; conditions: in vivo
[11] = Cardiotoxicity in pig coronary artery assessed as coronary artery constriction; type: toxicity, tissue-based, Sus scrofa
[12] = Oral bioavailability in Sprague-Dawley rat at 5 mg/kg; type: ADME, organism-based; conditions: in vivo
[13] = AUC (0 to t) in Sprague-Dawley rat at 5 mg/kg, po; type: ADME, organism-based; design: dose 5 mg/kg, route oral; conditions: plasma
[14] = biological target: T3, 5-hydroxytryptamine receptor 2C (Homo sapiens) (UniProt P28335); assay: Inhibition of serotonin 5-HT2C receptor (unknown origin) at 1 uM
T3 sequence (whole entry): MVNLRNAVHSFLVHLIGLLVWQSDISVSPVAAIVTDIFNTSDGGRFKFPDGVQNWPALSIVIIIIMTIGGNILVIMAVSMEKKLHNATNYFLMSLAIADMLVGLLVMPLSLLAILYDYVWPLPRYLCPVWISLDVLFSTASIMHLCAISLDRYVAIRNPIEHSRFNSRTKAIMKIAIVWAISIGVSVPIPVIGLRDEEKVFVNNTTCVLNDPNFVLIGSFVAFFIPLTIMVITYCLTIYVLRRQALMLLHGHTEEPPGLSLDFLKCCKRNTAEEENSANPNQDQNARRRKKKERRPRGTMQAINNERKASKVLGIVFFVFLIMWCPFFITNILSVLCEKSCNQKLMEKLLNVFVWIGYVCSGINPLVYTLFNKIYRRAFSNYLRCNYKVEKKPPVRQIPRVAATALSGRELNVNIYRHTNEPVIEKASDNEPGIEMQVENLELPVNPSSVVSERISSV

[15] = biological target: 5-hydroxytryptamine receptor 5A (Homo sapiens) (UniProt P47898); assay: Inhibition of serotonin 5-HT5A receptor (unknown origin) at 1 uM
[16] = biological target: 5-hydroxytryptamine receptor 1B (Homo sapiens) (UniProt P28222); assay: Inhibition of serotonin 5-HT1B receptor (unknown origin) at 1 uM
[17] = Elimination half life in healthy human; type: ADME, organism-based; conditions: in vivo, read-out: beta t1/2 (converted)
[18] = biological target: 5-hydroxytryptamine receptor 1D (Homo sapiens, UniProt P28221); assay: Inhibition of serotonin 5-HT1D receptor (unknown origin) at 1 uM
[19] = test system: Cavia porcellus; assay: Prokinetic activity at guinea pig colonic transit model assessed as reduction in time taken for excretion of first pellet at 0.03 mg/kg, sc by carmine red dye-based assay relative to vehicle-treated control; type: functional; design: scale not given: the % may be the effect or the level left; conditions: route subcutaneous
In short: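 Conscious guinea pigs given sc doses of 0.03, 0.3 or 3 mg/kg or vehicle (2 mL/kg), n = 9–22 per group. Colonic transit was measured as time to excretion of the first fecal pellet containing carmine red dye marker. Compared with vehicle by ANOVA with Dunnett's post-hoc test, p < 0.05.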

[20] = biological target: 5-hydroxytryptamine receptor 7 (Homo sapiens, UniProt P34969); assay: Inhibition of serotonin 5-HT7 receptor (unknown origin) at 1 uM
[21] = biological target: 5-hydroxytryptamine receptor 4 (Cavia porcellus) (UniProt O70528)
[22] = test system: Rattus norvegicus; assay: Induction of 5-HT4 receptor-mediated esophageal relaxation in ID dosed rat; type: functional; in short: as §1
[23] = Cmax in Sprague-Dawley rat at 5 mg/kg, po; type: ADME, organism-based; design: dose 5 mg/kg, route oral; conditions: in vivo
[24] = biological target: 5-hydroxytryptamine receptor 2A (Homo sapiens, UniProt P28223); assay: Inhibition of serotonin 5-HT2A receptor (unknown origin) at 1 uM
[25] = AUC (0 to t) in beagle dog at 2 mg/kg, po; type: ADME, organism-based, Canis lupus familiaris; design: dose 2 mg/kg, route oral; conditions: plasma
[26] = Cardiotoxicity in human coronary artery assessed as coronary artery constriction; type: toxicity, tissue-based
[27] = Half life in beagle dog at 2 mg/kg, po; type: ADME, organism-based, Canis lupus familiaris; design: dose 2 mg/kg, route oral; conditions: in vivo
[28] = biological target: T4, 5-hydroxytryptamine receptor 1A (Homo sapiens) (UniProt P08908); assay: Inhibition of serotonin 5-HT1A receptor (unknown origin) at 1 uM
T4 sequence (whole entry): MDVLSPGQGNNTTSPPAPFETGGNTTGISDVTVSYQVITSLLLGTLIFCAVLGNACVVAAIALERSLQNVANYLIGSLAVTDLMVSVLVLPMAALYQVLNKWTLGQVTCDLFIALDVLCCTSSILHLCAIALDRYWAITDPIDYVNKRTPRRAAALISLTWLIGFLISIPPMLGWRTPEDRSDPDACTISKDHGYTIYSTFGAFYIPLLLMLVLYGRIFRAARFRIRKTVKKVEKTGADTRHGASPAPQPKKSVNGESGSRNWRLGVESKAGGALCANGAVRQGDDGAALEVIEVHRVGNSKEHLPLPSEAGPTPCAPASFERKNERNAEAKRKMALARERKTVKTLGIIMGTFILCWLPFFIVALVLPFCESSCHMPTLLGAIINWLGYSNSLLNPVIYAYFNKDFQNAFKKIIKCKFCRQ

[29] = species: Homo sapiens; assay: Increase in bowel movements in healthy human at 0.1 to 20 mg after 24 hrs relative to placebo
[30] = Cmax in beagle dog at 2 mg/kg, po; type: ADME, organism-based, Canis lupus familiaris; design: dose 2 mg/kg, route oral; conditions: in vivo
[31] = Half life in Sprague-Dawley rat at 5 mg/kg, po; type: ADME, organism-based; design: dose 5 mg/kg, route oral; conditions: in vivo

Sequence of 5-hydroxytryptamine receptor 7 (P34969 whole entry): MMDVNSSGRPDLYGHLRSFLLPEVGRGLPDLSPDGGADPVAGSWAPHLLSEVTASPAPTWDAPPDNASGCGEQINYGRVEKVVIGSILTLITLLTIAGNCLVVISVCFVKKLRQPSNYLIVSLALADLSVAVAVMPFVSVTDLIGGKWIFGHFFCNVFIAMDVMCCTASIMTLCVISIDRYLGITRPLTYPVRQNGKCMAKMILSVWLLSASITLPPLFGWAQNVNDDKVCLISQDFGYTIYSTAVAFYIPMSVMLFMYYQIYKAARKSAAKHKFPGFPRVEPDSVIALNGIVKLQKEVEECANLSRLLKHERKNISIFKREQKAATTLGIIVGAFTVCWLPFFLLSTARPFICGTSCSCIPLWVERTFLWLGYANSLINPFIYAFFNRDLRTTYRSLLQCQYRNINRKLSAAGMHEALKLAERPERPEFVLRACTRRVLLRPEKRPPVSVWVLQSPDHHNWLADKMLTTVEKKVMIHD
Sequence of 5-hydroxytryptamine receptor 2A (P28223 whole entry): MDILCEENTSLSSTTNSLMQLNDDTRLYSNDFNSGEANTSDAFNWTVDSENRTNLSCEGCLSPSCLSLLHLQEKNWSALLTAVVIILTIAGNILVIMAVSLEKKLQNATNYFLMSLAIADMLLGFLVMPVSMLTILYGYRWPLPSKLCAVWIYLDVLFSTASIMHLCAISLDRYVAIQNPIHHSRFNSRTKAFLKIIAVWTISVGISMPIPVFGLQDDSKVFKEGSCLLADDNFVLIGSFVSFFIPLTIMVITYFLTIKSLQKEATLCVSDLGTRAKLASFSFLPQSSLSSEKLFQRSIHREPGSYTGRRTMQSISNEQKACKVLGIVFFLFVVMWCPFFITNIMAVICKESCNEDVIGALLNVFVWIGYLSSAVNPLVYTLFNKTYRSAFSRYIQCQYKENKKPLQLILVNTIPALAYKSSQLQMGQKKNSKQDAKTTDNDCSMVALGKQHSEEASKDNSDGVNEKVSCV
Sequence of 5-hydroxytryptamine receptor 1B (Homo sapiens) (P28222 whole entry): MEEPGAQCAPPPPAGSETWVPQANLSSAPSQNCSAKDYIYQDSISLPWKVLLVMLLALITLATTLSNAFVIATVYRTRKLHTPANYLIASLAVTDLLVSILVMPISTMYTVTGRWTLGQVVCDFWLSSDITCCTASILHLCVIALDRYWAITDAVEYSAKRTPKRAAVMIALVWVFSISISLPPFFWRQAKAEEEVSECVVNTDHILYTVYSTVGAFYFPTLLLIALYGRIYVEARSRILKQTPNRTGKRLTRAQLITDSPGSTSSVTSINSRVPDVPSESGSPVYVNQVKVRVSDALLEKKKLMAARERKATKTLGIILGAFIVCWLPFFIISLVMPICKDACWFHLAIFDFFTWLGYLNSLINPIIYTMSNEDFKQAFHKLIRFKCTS
Sequence of 5-hydroxytryptamine receptor 1D (P28221 whole entry): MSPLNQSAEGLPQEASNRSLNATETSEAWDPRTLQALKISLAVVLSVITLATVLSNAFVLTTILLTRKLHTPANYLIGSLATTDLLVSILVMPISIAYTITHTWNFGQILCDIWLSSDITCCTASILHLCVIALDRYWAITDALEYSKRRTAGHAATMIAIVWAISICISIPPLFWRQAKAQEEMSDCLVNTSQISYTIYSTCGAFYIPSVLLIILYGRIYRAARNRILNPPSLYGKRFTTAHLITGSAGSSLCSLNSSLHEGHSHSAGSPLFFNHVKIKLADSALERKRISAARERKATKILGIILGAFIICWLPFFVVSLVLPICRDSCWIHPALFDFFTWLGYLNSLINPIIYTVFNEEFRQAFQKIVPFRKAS
Sequence of 5-hydroxytryptamine receptor 6 (Homo sapiens) (P50406 whole entry): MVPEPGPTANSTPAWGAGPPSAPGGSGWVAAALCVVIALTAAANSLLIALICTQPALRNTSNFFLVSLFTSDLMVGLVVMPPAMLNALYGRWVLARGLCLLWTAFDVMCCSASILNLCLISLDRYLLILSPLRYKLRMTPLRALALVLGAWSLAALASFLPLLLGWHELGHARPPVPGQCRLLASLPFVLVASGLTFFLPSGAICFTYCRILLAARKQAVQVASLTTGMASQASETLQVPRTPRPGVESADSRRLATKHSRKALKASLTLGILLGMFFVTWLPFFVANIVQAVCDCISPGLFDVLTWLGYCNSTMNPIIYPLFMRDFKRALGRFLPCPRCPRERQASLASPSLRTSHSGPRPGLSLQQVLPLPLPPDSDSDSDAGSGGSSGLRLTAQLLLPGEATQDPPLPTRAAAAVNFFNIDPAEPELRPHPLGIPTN
Sequence of 5-hydroxytryptamine receptor 2B (P41595 whole entry): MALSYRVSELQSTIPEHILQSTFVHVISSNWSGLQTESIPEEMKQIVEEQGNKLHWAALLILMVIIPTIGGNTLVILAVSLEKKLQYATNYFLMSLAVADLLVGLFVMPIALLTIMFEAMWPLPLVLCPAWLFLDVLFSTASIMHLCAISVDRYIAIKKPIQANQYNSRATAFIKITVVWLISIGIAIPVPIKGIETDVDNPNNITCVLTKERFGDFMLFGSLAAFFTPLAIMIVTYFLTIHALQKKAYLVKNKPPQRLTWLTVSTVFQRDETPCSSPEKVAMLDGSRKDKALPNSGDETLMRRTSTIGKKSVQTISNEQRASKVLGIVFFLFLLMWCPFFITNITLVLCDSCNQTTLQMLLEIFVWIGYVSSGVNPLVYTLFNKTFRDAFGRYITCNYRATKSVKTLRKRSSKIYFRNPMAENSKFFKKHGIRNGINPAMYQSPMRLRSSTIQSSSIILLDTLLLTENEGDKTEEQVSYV
Sequence of 5-hydroxytryptamine receptor 4 (Q13639 whole entry): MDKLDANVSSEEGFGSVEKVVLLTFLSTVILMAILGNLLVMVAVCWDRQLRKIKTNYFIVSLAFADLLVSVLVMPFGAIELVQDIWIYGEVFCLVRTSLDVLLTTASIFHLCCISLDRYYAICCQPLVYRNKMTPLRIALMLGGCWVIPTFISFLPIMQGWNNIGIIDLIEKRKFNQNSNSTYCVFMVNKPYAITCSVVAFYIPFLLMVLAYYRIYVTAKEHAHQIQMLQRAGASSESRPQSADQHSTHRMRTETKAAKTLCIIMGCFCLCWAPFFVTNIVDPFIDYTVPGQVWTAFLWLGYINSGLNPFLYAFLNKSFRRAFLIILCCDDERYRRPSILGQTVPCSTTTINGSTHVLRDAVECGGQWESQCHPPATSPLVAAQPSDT
Sequence of 5-hydroxytryptamine receptor 4 (Cavia porcellus) (O70528 whole entry): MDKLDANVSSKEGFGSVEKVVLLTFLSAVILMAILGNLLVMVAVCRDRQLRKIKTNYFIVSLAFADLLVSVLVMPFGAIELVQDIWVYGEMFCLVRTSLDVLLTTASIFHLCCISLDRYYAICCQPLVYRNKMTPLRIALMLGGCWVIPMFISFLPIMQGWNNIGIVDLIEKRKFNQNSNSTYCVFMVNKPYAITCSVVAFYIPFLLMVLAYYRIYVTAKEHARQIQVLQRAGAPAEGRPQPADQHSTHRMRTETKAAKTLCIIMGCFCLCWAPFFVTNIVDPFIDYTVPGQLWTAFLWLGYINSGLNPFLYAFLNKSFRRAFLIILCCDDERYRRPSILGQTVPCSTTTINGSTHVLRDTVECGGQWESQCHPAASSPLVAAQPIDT
Sequence of 5-hydroxytryptamine receptor 5A (Homo sapiens) (P47898 whole entry): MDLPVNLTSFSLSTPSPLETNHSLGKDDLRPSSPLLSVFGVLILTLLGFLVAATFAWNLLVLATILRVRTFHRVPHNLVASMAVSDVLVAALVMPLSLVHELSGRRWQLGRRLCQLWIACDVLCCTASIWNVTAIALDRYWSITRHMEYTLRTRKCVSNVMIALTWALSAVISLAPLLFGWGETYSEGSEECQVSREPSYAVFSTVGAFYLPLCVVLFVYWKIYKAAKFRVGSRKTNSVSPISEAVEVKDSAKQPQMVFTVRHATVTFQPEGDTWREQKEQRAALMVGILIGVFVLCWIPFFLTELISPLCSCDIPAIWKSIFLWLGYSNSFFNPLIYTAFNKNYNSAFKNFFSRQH

half-life [1]: 1.43 h
Papp [3]: 54 ×10⁻⁶ cm/s
Ki [5]: 100 µM
Intrinsic activity [6]: 83%
inhibition [7]: < 50%
inhibition [8]: < 50%
inhibition [9]: < 50%
bioavailability [10]: 63%
bioavailability [12]: 77%
AUC(0-t) [13]: 1240 ng·h/mL
inhibition [14]: < 50%
inhibition [15]: < 50%
inhibition [16]: < 50%
half-life [17]: 12 h
inhibition [18]: < 50%
inhibition [20]: < 50%
pKb(app) [21]: 9.3
Activity [22]: Dose-dependent effect
Cmax [23]: 818 ng/mL
inhibition [24]: < 50%
AUC(0-t) [25]: 2280 ng·h/mL
half-life [27]: 3.5 h
inhibition [28]: < 50%
Cmax [30]: 464 ng/mL
half-life [31]: 1.6 h
Structure (SMILES): COC(=O)N1CCC(CN2CCC(CNC(=O)c3cccc4[nH]c(C(C)C)nc34)CC2)CC1
Activity [2]: Non-toxic
Activity [4]: 0.23 mg/kg
Activity [11]: Non-toxic
Activity [19]: 40%
ED50 [22]: 0.15 mg/kg
Activity [26]: Non-toxic
Activity [29]: Active
